Experimental data pooled from the literature.
Lines come from different studies, so protocols differ. ≈ marks a conversion by molar mass, not a printed value.

| Structure (SMILES) | test | system | setting | quantity | result |
| --- | --- | --- | --- | --- | --- |
| CC(=O)N[C@@H](CC(N)=O)C(=O)N[C@@H](CC(N)=O)C(=O)N[C@@H](CC(C)C)C(=O)N[C@H]1CSSC[C@@H](C(=O)N[C@H](C(N)=O)[C@@H](C)O)NC(=O)[C@H](CCCNC(=N)N)NC(=O)[C@H](Cc2c[nH]cn2)NC(=O)[C@H](Cc2cccc3ccccc23)NC(=O)CNC(=O)[C@H](Cc2c[nH]c3ccccc23)NC(=O)[C@H](CC(=O)O)NC(=O)[C@H](CCC(N)=O)NC(=O)[C@H](Cc2cccc3ccccc23)NC(=O)[C@H](C(C)C)NC1=O | – | PBS | pH 7.4 | solubility | 270 µg/mL (≈ 136 µM) |
| COc1ccc(C2=Nn3c(nnc3-c3cc(-c4ccc(Cl)cc4)n[nH]3)SC2C)cc1 (centres unmarked) | general toxicity | mouse | intravenous, 4 mg/kg, single dose | MTD | 4 mg/kg |
| N=c1c2c(-c3ccccc3)c(-c3ccccc3)n(Cc3ccccc3)c2ncn1[C@H]1CC[C@H](O)CC1 | – | male beagle dog, plasma | oral, 1 mg/kg, single dose | Tmax | ~15 h |
| CC[C@H](C)[C@H](NC(=O)[C@H](CO)NC(=O)[C@H](CCCNC(=N)N)NC(C)=O)C(=O)N[C@H]1CSSC[C@@H](C(=O)N[C@H](C(N)=O)[C@@H](C)O)NC(=O)[C@H](CCCNC(=N)N)NC(=O)[C@H](Cc2c[nH]cn2)NC(=O)[C@H](C)NC(=O)CNC(=O)[C@H](Cc2c[nH]c3ccccc23)NC(=O)[C@H](CC(=O)O)NC(=O)[C@H](CCC(N)=O)NC(=O)[C@H](Cc2cccc3ccccc23)NC(=O)[C@H](C(C)C)NC1=O | – | PBS | pH 7.4 | solubility | 2110 µg/mL (≈ 1130 µM) |
| CCCCCCCCCCCC(=O)OC[C@@H](COP(=O)(O)OCCNC(=O)c1ccc(Cn2c(=O)[nH]c3c(N)nc(OCCOC)nc32)cc1)OC(=O)CCCCCCCCCCC | general toxicity | mouse | intravenous | MTD | 150 mg/kg |
| COc1ccnc(C(=O)N[C@H]2COC(=O)[C@H](Cc3ccccc3)[C@@H](OC(=O)C(C)C)[C@H](C)OC2=O)c1OCOC(=O)C(C)C | – | – | – | pKa | 2.4 |
| Nc1ncc(-c2nc(N3CCOCC3)nc(N3CCOCC3)n2)c(C(F)F)n1 | shake flask | FeSSIF | 24 h | thermodynamic solubility | 13.9 µM (≈ 5.48 µg/mL) |
| CCCC(CCC)NC(=O)c1ccc2c(c1)OCO2 | general toxicity | Swiss mouse | intraperitoneal | MTD | 700 mg/kg |
| C[C@H](N)Cn1ncc2ccc3c(c21)CCCO3 | potentiometric | water | – | pKa | 8.45 |
| Cc1cc(C)nc(Nc2ncc(C(=O)NCCc3c(C)[nH]c4ccccc34)cn2)c1 | – | – | – | pKa | 5.8 |
| CC(C)(C)c1cc(NC(=O)Nc2ccc(Oc3ccnc4[nH]c(=O)cnc34)cc2F)n(-c2ccccc2)n1 | general toxicity | CD-1 mouse | oral, single dose | MTD | 40 mg/kg |
| CC(=O)N[C@@H](CC(N)=O)C(=O)N[C@@H](CCCNC(=N)N)C(=O)N[C@@H](CC(C)C)C(=O)N[C@H]1CSSC[C@@H](C(=O)N[C@H](C(N)=O)[C@@H](C)O)NC(=O)[C@H](CCCNC(=N)N)NC(=O)[C@H](Cc2c[nH]cn2)NC(=O)[C@H](Cc2cccc3ccccc23)NC(=O)CNC(=O)[C@H](Cc2c[nH]c3ccccc23)NC(=O)[C@H](CC(=O)O)NC(=O)[C@H](CCC(N)=O)NC(=O)[C@H](Cc2c[nH]c3ccccc23)NC(=O)[C@H](C(C)C)NC1=O | – | PBS | pH 7.4 | solubility | 340 µg/mL (≈ 169 µM) |
| Cc1ncc(C)n2nc(/C=C/c3nc(N4CCCC4)cc(N4CCOCC4)n3)nc12 | – | male beagle dog, plasma | oral, 0.3 mg/kg | Tmax | 1.2 h |
| C=C(CC)C(=O)c1ccc(OCC(=O)O)c(Cl)c1Cl | general toxicity | mouse | intraperitoneal | MTD | 30 mg/kg |
